One block for each molecule: values may come before it. Calls of active or inactive are those of the source. The calls are words filed in the database; no cut-off is given here.
Columns and labels:
Type in all cases: functional, cell-based
[1] = target: Toll-like receptor 2 (Mus musculus) (UniProt Q9QUN7); experiment: Antagonistic activity at mouse TLR2 expressed in HEK293 cells assessed as inhibition of lipoteichoic acid-induced NFkappaB translocation by secretory alkaline phosphatase reporter gene assay
Sequence of Toll-like receptor 2 (Mus musculus) (Q9QUN7 whole entry): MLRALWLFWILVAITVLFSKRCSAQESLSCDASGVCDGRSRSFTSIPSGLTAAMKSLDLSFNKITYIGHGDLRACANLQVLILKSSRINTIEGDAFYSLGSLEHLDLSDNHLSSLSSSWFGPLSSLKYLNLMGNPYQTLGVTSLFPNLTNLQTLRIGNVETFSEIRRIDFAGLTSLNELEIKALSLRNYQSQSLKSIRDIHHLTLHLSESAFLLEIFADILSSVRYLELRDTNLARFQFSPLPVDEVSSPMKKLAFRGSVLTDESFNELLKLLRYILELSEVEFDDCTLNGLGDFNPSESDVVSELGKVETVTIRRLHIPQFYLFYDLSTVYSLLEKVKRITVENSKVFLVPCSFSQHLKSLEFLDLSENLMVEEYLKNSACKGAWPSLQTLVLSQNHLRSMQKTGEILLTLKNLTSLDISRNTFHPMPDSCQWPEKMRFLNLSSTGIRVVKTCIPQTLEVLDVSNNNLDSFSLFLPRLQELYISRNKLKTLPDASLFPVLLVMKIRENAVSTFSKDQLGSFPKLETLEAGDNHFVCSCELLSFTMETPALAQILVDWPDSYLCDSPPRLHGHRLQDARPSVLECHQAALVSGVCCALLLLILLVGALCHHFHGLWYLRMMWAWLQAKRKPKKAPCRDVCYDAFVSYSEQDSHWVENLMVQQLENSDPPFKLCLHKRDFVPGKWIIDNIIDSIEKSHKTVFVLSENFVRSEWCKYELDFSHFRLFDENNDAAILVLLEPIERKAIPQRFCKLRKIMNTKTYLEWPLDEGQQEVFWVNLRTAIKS
Method in brief: (§1)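 Reporter HEK293 lines (human or murine TLR2, NF-κB-inducible secreted alkaline phosphatase) plated at ~10⁵ cells/mL. Stimulated with PAM2CS (1 μg/mL) or lipoteichoic acid (1 μg/mL) in the presence of graded test-compound concentrations. Phosphatase activity in supernatant measured spectrophotometrically at 620 nm using a phosphatase-specific chromogen.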

[2] = target: Toll-like receptor 2 (Homo sapiens) (UniProt O60603); experiment: Agonist activity at human TLR2 expressed in HEK293 cells assessed as NFkappaB translocation at 10 uM after 12 hrs by secretory alkaline phosphatase reporter gene assay
Sequence of Toll-like receptor 2 (Homo sapiens) (O60603 whole entry): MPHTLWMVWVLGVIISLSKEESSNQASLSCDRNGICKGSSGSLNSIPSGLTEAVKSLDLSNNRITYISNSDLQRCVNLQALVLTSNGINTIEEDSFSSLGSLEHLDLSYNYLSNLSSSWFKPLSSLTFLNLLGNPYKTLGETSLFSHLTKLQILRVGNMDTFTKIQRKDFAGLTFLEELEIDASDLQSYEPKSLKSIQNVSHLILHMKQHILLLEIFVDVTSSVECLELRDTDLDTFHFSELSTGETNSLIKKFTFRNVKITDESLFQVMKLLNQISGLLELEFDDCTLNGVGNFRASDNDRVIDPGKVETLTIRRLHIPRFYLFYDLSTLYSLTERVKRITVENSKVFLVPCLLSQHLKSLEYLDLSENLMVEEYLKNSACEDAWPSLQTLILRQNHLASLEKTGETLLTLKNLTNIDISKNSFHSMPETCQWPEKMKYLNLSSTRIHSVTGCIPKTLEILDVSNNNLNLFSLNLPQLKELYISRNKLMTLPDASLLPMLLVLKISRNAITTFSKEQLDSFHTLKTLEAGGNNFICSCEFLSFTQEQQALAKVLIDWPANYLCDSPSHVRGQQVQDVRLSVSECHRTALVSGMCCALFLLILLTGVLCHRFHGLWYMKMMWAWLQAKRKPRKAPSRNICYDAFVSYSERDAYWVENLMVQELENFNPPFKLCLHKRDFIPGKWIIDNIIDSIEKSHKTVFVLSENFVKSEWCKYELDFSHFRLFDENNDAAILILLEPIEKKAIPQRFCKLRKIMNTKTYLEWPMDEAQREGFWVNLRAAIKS

[3] = target: Toll-like receptor 2 (Homo sapiens) (UniProt O60603); experiment: Antagonistic activity at human TLR2 expressed in HEK293 cells assessed as inhibition of PAM2CS-induced NFkappaB translocation by secretory alkaline phosphatase reporter gene assay; method in brief: as §1
[4] = target: Toll-like receptor 2 (Homo sapiens) (UniProt O60603); experiment: Antagonistic activity at human TLR2 expressed in HEK293 cells assessed as inhibition of lipoteichoic acid-induced NFkappaB translocation by secretory alkaline phosphatase reporter gene assay; method in brief: as §1
[5] = target: Toll-like receptor 2 (Mus musculus) (UniProt Q9QUN7); experiment: Antagonistic activity at mouse TLR2 expressed in HEK293 cells assessed as inhibition of PAM2CS-induced NFkappaB translocation by secretory alkaline phosphatase reporter gene assay; method in brief: as §1
[6] = target: Toll-like receptor 2 (Mus musculus) (UniProt Q9QUN7); experiment: Agonist activity at mouse TLR2 expressed in HEK293 cells assessed as NFkappaB translocation after 12 hrs by secretory alkaline phosphatase reporter gene assay
Method in brief: (§2)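 HEK293 cells stably carrying human or murine TLR2 plus an NF-κB-driven secreted alkaline phosphatase reporter, kept in selection medium with zeocin and normocin. Seeded at ~10⁵ cells/mL and grown to confluency, then exposed to serially diluted compounds for 12 h. Secreted phosphatase in supernatant read colorimetrically at 620 nm with an alkaline phosphatase-specific chromogen in detection medium.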

[7] = target: Toll-like receptor 2 (Homo sapiens) (UniProt O60603); experiment: Agonist activity at human TLR2 expressed in HEK293 cells assessed as NFkappaB translocation after 12 hrs by secretory alkaline phosphatase reporter gene assay; method in brief: as §2

Structure (SMILES): COC(=O)[C@H](CO)NC(=O)[C@@H](N)CSCCOC(=O)c1ccc(-c2ccc(-c3ccccc3)cc2)cc1
- inhibition [1]: inactive
- Activity [2]: inactive
- inhibition [3]: inactive
- inhibition [4]: inactive
- inhibition [5]: inactive

Structure (SMILES): CCCCCCCCCCCCCCCC(=O)OCCSC[C@H](NCCCCCCCC)C(=O)N[C@@H](CO)C(=O)OC
- Activity [2]: inactive

Structure (SMILES): CCCC(=O)OCCSC[C@H](N)C(=O)N[C@@H](CO)C(=O)OC
- inhibition [1]: inactive
- Activity [2]: inactive
- inhibition [3]: inactive
- inhibition [4]: inactive
- inhibition [5]: inactive

Structure (SMILES): CCCCCCCCCCCCCCN(CCCCCCCCCCCCCC)CC(=O)OCCSC[C@H](N)C(=O)N[C@@H](CO)C(=O)OC
- Activity [2]: inactive

Structure (SMILES): CCCCCCCCCCCCCCCC(=O)OCCSC[C@H](NS(=O)(=O)c1ccc(C)cc1)C(=O)N[C@@H](CO)C(=O)OC
- Activity [7]: inactive

Structure (SMILES): CCCCCCCCCCCCCCCC(=O)N[C@@H](CSCCOC(=O)CCCCCCCCCCCCCCC)C(=O)N[C@@H](CO)C(=O)OC
- Activity [2]: inactive

Structure (SMILES): CCCCCCCC(=O)OCCSC[C@H](N)C(=O)N[C@@H](CO)C(=O)OC
- inhibition [1]: inactive
- Activity [2]: inactive
- inhibition [3]: inactive
- inhibition [4]: inactive
- inhibition [5]: inactive

Structure (SMILES): COC(=O)[C@H](CO)NC(=O)[C@@H](N)CSCCOC(=O)c1ccc(-c2ccccc2)cc1
- inhibition [1]: inactive
- Activity [2]: inactive
- inhibition [3]: inactive
- inhibition [4]: inactive
- inhibition [5]: inactive

Structure (SMILES): COC(=O)[C@H](CO)NC(=O)[C@@H](N)CSCCOC(=O)c1cccc(-c2ccccc2)c1
- inhibition [1]: inactive
- Activity [2]: inactive
- inhibition [3]: inactive
- inhibition [4]: inactive
- inhibition [5]: inactive

Structure (SMILES): CCCCCCCCCCCCCCCCN[C@@H](CSCCOC(=O)CCCCCCCCCCCCCCC)C(=O)N[C@@H](CO)C(=O)OC
- Activity [2]: inactive

Structure (SMILES): CCCCCCCCCCCCCCCC(=O)OCCSC[C@H](NS(=O)(=O)C(F)(F)F)C(=O)N[C@@H](CO)C(=O)OC
- Activity [7]: inactive

Structure (SMILES): CCCCCCCCCCCCCCCC(=O)OCCSC[C@H](NC(=O)C(Cl)(Cl)Cl)C(=O)N[C@@H](CO)C(=O)OC
- Activity [7]: inactive

Structure (SMILES): CCCCCCCCCCCCCCCC(=O)OCCSC[C@H](NC(=O)CCCCCCC)C(=O)N[C@@H](CO)C(=O)OC
- Activity [6]: inactive

Now from value to molecule:

- Activity [6]: inactive
Structure (SMILES): CCCCCCCCCCCCCCCC(=O)OCCSC[C@H](N)C(=O)N[C@@H](CO)C(=O)OC

- Activity [7]: Active
Structure (SMILES): CCCCCCCCCCCCCCCC(=O)OCCSC[C@H](N)C(=O)N[C@@H](COC(C)=O)C(=O)OC

- Activity [6]: inactive
Structure (SMILES): CCCCCCCCCCCCCCCCCC(=O)OCCSC[C@H](N)C(=O)N[C@@H](CO)C(=O)OC

- Activity [2]: inactive
Structure (SMILES): CCCCCCCCCCCCCCNCC(=O)OCCSC[C@H](N)C(=O)N[C@@H](CO)C(=O)OC

- Activity [7]: inactive
Structure (SMILES): CCCCCCCCCCCCCCCC(=O)OCCSC[C@H](NS(C)(=O)=O)C(=O)N[C@@H](CO)C(=O)OC

- Activity [6]: inactive
Structure (SMILES): CCCCCCCCCCCCCCCC(=O)OCCSC[C@H](NC(=O)CCC)C(=O)N[C@@H](CO)C(=O)OC

- Activity [2]: inactive
Structure (SMILES): CCCCCCCCCCCCCCCC(=O)OCCSC[C@H](NCC)C(=O)N[C@@H](CO)C(=O)OC

- inhibition [1]: inactive
- Activity [2]: inactive
- inhibition [3]: inactive
- inhibition [4]: inactive
- inhibition [5]: inactive
Structure (SMILES): CCCCCCCCCCCC(=O)OCCSC[C@H](N)C(=O)N[C@@H](CO)C(=O)OC

- Activity [6]: inactive
Structure (SMILES): CCCCCCCCCCCCCCCC(=O)OCCSC[C@H](NC(C)=O)C(=O)N[C@@H](CO)C(=O)OC

From ChEMBL document CHEMBL2046347, “Structure-activity relationships in human Toll-like receptor 2-specific monoacyl lipopeptides” (J Med Chem, 2012)
